Measurements taken from ChEMBL document CHEMBL4715770, “Inhibition of Low Molecular Weight Protein Tyrosine Phosphatase by an Induced-Fit Mechanism” (J Med Chem, 2016).

Assays:
[1] = biological target: T1, Low molecular weight phosphotyrosine protein phosphatase (Homo sapiens, UniProt P24666); assay: Competitive inhibition of His-tagged LMW-PTP isoform A (unknown origin) expressed in Escherichia coli BL21 cells using para-nitrophenyl phosphate as substrate by Lineweaver-Burk plot analysis
T1 sequence (P24666 whole entry): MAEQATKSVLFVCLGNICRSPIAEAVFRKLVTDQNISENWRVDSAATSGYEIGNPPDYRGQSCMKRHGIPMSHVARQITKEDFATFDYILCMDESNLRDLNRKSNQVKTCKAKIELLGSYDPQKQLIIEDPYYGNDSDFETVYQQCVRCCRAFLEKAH
Procedure, shortened: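 Recombinant enzyme Ni-NTA purified (Tris pH 7.8, 500 mM NaCl, 250 mM imidazole elution), then Sephadex G75. pNPP hydrolysis in 50 mM 3,3-dimethylglutarate, pH 7.0, 25 °C. Enzyme added last to mixes of varied pNPP and inhibitor concentrations, 5-10 min, NaOH quench. p-nitrophenol read at 405 nm (ε 18,000 M-1cm-1), no-enzyme blank subtracted. Ki fitted by enzyme-kinetics regression.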

[2] = biological target: Low molecular weight phosphotyrosine protein phosphatase (Homo sapiens) (UniProt P24666); assay: Inhibition of LMW-PTP isoform A in human HepG2 cells assessed as increase in insulin-induced Akt phosphorylation pretreated for 2 hrs followed by insulin stimulation and measured after 30 mins by Western blot analysis; format: cell-based; settings: dose 2-16 µM
Procedure, shortened: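 HepG2 cells in DMEM with 10% FBS at 37 °C and 5% CO2 were grown to 60-80% confluence and serum-starved overnight. They were given vehicle or compound for 2 h, then 50 nM insulin for 30 min. Lysates were run on 10% SDS-PAGE and immunoblotted for phospho-AKT and total AKT with ECL detection. Densitometric pAKT/AKT ratios were normalized to vehicle.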

[3] = biological target: T2, Serine/threonine-protein phosphatase 5 (Homo sapiens, UniProt P53041); assay: Inhibition of His-tagged PP5 (unknown origin) expressed in Escherichia coli BL21 cells using para-nitrophenyl phosphate as substrate incubated for 5 to 10 mins by microplate reader based spectrophotometric analysis
T2 sequence (P53041 whole entry): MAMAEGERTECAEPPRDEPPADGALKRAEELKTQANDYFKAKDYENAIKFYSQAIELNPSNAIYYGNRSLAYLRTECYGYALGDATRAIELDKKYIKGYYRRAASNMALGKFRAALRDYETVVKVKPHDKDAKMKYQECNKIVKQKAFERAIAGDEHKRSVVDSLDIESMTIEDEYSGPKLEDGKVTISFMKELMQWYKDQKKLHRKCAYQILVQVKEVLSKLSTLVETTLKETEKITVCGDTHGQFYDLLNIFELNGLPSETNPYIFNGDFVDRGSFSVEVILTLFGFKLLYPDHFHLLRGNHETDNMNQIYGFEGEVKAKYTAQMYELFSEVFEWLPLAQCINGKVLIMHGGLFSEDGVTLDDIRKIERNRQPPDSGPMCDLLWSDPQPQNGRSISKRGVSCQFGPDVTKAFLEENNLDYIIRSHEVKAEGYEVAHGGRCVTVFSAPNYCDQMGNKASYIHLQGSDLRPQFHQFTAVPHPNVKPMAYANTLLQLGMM

[4] = biological target: T3, Dual specificity protein phosphatase 6 (Homo sapiens, UniProt Q16828); assay: Inhibition of His-tagged MKP3 (unknown origin) expressed in Escherichia coli BL21 cells using para-nitrophenyl phosphate as substrate incubated for 5 to 10 mins by microplate reader based spectrophotometric analysis
T3 sequence (Q16828 whole entry): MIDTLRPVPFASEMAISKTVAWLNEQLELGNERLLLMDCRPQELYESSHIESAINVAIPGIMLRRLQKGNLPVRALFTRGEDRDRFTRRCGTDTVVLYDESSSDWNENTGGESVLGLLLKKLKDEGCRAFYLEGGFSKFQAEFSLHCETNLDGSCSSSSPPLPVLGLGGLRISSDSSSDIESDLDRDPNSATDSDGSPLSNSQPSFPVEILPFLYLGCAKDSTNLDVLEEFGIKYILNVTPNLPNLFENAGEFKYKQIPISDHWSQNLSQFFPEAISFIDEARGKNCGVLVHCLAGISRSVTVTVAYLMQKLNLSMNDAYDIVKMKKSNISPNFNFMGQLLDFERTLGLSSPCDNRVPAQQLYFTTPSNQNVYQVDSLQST

[5] = biological target: Receptor-type tyrosine-protein phosphatase alpha (Homo sapiens, UniProt P18433); assay: Inhibition of His-tagged PTPalpha (unknown origin) expressed in Escherichia coli BL21 cells using para-nitrophenyl phosphate as substrate incubated for 5 to 10 mins by microplate reader based spectrophotometric analysis
[6] = biological target: T1, Low molecular weight phosphotyrosine protein phosphatase; assay: Inhibition of His-tagged LMW-PTP isoform A (unknown origin) expressed in Escherichia coli BL21 cells using para-nitrophenyl phosphate as substrate incubated for 5 to 10 mins by microplate reader based spectrophotometric analysis
[7] = biological target: Dual specificity protein phosphatase 3 (Homo sapiens, UniProt P51452); assay: Inhibition of His-tagged VHR (unknown origin) expressed in Escherichia coli BL21 cells using para-nitrophenyl phosphate as substrate incubated for 5 to 10 mins by microplate reader based spectrophotometric analysis
Sequence of Dual specificity protein phosphatase 3 (P51452 whole entry): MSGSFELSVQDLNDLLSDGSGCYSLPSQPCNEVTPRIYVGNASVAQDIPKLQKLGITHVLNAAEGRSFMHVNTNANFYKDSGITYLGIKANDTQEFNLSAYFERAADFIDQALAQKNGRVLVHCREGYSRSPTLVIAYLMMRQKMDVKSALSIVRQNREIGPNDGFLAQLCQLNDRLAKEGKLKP

Sequence of Receptor-type tyrosine-protein phosphatase alpha (P18433 whole entry, canonical isoform): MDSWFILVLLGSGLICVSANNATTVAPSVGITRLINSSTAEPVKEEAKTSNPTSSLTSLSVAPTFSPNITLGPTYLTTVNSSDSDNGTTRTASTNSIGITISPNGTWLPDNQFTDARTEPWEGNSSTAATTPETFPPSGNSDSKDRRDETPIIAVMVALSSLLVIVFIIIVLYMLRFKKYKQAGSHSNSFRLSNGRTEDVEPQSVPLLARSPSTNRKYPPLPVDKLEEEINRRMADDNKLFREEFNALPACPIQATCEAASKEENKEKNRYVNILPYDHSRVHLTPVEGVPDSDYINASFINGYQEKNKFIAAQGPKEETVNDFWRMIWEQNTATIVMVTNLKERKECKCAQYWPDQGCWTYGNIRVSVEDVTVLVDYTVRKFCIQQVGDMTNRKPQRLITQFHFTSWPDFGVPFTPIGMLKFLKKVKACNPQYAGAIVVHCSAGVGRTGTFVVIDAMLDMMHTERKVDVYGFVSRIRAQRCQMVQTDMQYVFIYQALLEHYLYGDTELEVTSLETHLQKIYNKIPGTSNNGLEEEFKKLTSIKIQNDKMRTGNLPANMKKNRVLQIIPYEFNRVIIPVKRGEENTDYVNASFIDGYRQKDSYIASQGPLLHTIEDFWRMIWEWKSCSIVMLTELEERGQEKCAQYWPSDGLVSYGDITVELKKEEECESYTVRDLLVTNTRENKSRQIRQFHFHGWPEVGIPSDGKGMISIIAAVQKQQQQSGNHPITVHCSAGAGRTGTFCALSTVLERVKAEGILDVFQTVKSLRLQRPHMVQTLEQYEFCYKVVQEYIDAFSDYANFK

SMILES | Ki [1] [µM] | inhibition [2] | IC50 [3] [µM] | IC50 [4] [µM] | IC50 [5] [µM] | IC50 [6] [µM] | IC50 [7] [µM]
O=C(Nc1nc2ccc([N+](=O)[O-])cc2s1)C(c1ccccc1)S(=O)(=O)O (stereo not drawn) | 1 | Dose-dependent effect | > 100 | > 100 | > 100 | 2.1 | > 100
Cc1c(Br)cc(NC(=O)C(c2ccccc2)S(=O)(=O)O)cc1Br (stereo not drawn) |  |  | > 200 | > 200 | > 200 |  | > 200
O=C(Nc1cc(C(F)(F)F)cc(C(F)(F)F)c1)C(c1ccccc1)S(=O)(=O)O (stereo not drawn) |  |  | > 200 | > 200 | > 200 | 6.39 | > 200
O=C(Nc1ccc(OCc2ccccc2)c(Cl)c1)C(c1ccccc1)S(=O)(=O)O (stereo not drawn) |  |  | > 200 | > 200 | > 200 |  | 
O=C(Nc1ccc(-n2ccnc2)cc1)C(c1ccccc1)S(=O)(=O)O (stereo not drawn) |  |  | > 100 | > 100 | > 100 |  | > 100
